The source of these data is ChEMBL document CHEMBL4342472, “Investigation of Inactive-State κ Opioid Receptor Homodimerization via Single-Molecule Microscopy Using New Antagonistic Fluorescent Probes” (J Med Chem, 2020).

Experiment [1] has as its target T1, Kappa-type opioid receptor (Homo sapiens, UniProt P41145). Briefly: Displacement of [3H]-diprenorphine from recombinant human KOR transiently expressed in HEK293 cell membranes measured after 60 mins. A digest of the protocol: (§1)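 Membranes from HEK293T cells transiently transfected with human DOR, KOR or MOR; [3H]diprenorphine final 0.3 nM (DOR, KOR) or 0.2-0.3 nM (MOR) with varying competitor, 60 min at 37 °C in Tris/MgCl2/EDTA buffer pH 7.4. Nonspecific binding with 10 μM naloxone; IC50 by nonlinear regression converted to Ki via Cheng-Prusoff; selectivity as Ki ratio.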
On the technique in general: Loss of bound radioactivity is the signal in a displacement assay; it reports binding, not function.

The target of experiment [2] is Delta-type opioid receptor (Homo sapiens, UniProt P41143). Briefly: Displacement of [3H]-diprenorphine from recombinant human DOR transiently expressed in HEK293 cell membranes measured after 60 mins. Summed up: as §1
Sequence of Delta-type opioid receptor (P41143 whole entry): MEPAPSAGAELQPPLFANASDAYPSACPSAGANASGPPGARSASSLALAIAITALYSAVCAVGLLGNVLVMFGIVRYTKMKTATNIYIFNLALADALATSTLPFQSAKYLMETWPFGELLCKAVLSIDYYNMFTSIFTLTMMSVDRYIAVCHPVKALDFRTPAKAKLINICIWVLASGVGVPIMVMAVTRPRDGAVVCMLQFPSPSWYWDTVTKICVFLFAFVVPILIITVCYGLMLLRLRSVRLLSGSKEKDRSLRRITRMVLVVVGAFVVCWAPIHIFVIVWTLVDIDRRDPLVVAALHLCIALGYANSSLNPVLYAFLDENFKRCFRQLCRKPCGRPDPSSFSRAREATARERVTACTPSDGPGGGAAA
In experiment [3] the target is Mu-type opioid receptor (Homo sapiens, UniProt P35372). Description: Displacement of [3H]-diprenorphine from recombinant human MOR transiently expressed in HEK293 cell membranes measured after 60 mins. Summed up:
as §1

Experiment [4] is filed under the species Homo sapiens. Description: Selectivity ratio of Ki for displacement of [3H]-diprenorphine from recombinant human DOR transiently expressed in HEK293 cell membranes to Ki for displacement of [3H]-diprenorphine from recombinant human KOR transiently expressed in HEK293 cell membranes. A digest of the protocol:
as §1

The species entered for experiment [5] is Homo sapiens. Briefly: Selectivity ratio of Ki for displacement of [3H]-diprenorphine from recombinant human MOR transiently expressed in HEK293 cell membranes to Ki for displacement of [3H]-diprenorphine from recombinant human KOR transiently expressed in HEK293 cell membranes. A digest of the protocol: as §1
Experiment [6] has as its target T1, Kappa-type opioid receptor. Description: Binding affinity to recombinant human KOR transiently expressed in CHOK1 cells at 50 nM measured 20 mins post compound washout by TIRF microscopic analysis relative to control. It counts as cell-based. Summed up:
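CHO-K1 cells transiently expressing human KOR, 24 h post-transfection; incubated 20 min at 37 °C with 50 nM fluorescent ligand in complete medium, then washed on-stage with fresh imaging buffer. TIRF images of the same cell taken every minute over 20 min; cell ROI intensity compared with pre-wash image, bleaching control included; triplicate experiments.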

Experiment [7] addresses T1, Kappa-type opioid receptor. Description: Inverse agonist activity at recombinant human KOR transiently expressed in HEK293T cells co-expressing G-alphaqi assessed as reduction in dynorphin A-stimulated inositol phosphate accumulation measured after 180 mins by HTRF assay. It counts as functional, cell-based.
Experiment [8] deals with T1, Kappa-type opioid receptor. Description: Partial agonist activity at EA-tagged beta-arrestin2 fused KOR (unknown origin) stably expressed in HEK293 cells assessed as induction of beta-arrestin2 recruitment measured after 300 mins by chemiluminescence assay. The class given is cell-based. A digest of the protocol: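 PathHunter: HEK-293 cells stably expressing EA-tagged β-arrestin-2, transiently transfected with ProLink-tagged KOR-PK2; plated after 24 h, held a further 24 h at 37 °C. Compounds 1 pM to 10 μM final, 300 min at 37 °C, then detection mix 60 min at room temperature; chemiluminescence normalized to basal and dynorphin A maximum, nonlinear regression.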
Background: Activated receptors often draw arrestin, which recruitment assays turn into a signal.

In experiment [9] the target is T1, Kappa-type opioid receptor. Description: Binding affinity to recombinant human KOR expressed in CHOK1 cells assessed as compound-coupled receptor mobility by measuring distribution in immobile phase at 100 nM measured after 20 mins by TIRF-SMM based TA-MSD analysis. The class given is cell-based. A digest of the protocol: (§2)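 Wild-type human KOR transiently transfected into CHO-K1 cells (Lipofectamine 2000); labelled 4 h post-transfection with probe at 100 nM for 20 min, washed in HEPES imaging buffer pH 7.3 and imaged by TIRF at 20 °C. Trajectories from automated particle tracking; time-averaged MSD of individual trajectories fitted to obtain diffusion coefficient and assign motion class.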

Experiment [10] has as its target T1, Kappa-type opioid receptor. Briefly: Binding affinity to recombinant human KOR expressed in CHOK1 cells assessed as compound-coupled receptor mobility by measuring distribution in sub-diffusion phase at 100 nM measured after 20 mins by TIRF-SMM based TA-MSD analysis. It counts as cell-based. Summed up:
as §2

Experiment [11] has as its target T1, Kappa-type opioid receptor. Briefly: Binding affinity to recombinant human KOR expressed in CHOK1 cells assessed as compound-coupled receptor mobility by measuring distribution in normal diffusion phase at 100 nM measured after 20 mins by TIRF-SMM based TA-MSD analysis. It counts as cell-based. A digest of the protocol: as §2
Experiment [12] deals with T1, Kappa-type opioid receptor. Description: Binding affinity to recombinant human KOR expressed in CHOK1 cells assessed as compound-coupled receptor mobility by measuring distribution in super diffusion phase at 100 nM measured after 20 mins by TIRF-SMM based TA-MSD analysis. The class given is cell-based. A digest of the protocol:
as §2

Experiment [13] deals with T1, Kappa-type opioid receptor. Briefly: Binding affinity to recombinant human KOR expressed in CHOK1 cells assessed as time of KOR colocalization in cell surface at 100 nM by single molecule microscopic analysis. It counts as cell-based. Summed up: (§3)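 Human KOR transiently expressed in CHO-K1 cells, labelled 4 h post-transfection with Cy5 probe (10 nM) and Cy3 probe (100 nM), rapid wash, TIRF single-molecule imaging at 20 °C in HEPES buffer pH 7.3. Particles tracked automatically; observed co-localization durations deconvolved (Lucy-Richardson) against a CD86-SNAP (SiR-labelled) non-interacting control.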

The target of experiment [14] is T1, Kappa-type opioid receptor. Briefly: Binding affinity to recombinant human KOR transiently expressed in CHOK1 cells measured after 20 mins by TIRF microscopic analysis. The class given is cell-based. Summed up: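 Saturation binding on CHO-K1 cells transiently expressing human KOR (24 h post-transfection): 20 min incubation at 37 °C with each ligand concentration in complete medium, one wash in HEPES buffer pH 7.3, TIRF imaging. Mean whole-cell intensity (>30 cells per concentration), normalized to highest concentration, fitted by nonlinear regression for Kd; three replicates.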

In experiment [15] the target is T1, Kappa-type opioid receptor. Description: Binding affinity to recombinant human KOR expressed in CHOK1 cells assessed as time of KOR colocalization in cell surface at 10 nM by single molecule microscopic analysis. It counts as cell-based. A digest of the protocol: as §3

Activity calls are given as the source filed them. No cut-off for these calls is given here.

Broadly, the Ki is the dissociation constant of the complex between target and ligand, obtained from inhibition or displacement. The term Kd denotes a measure of binding affinity in units of concentration.

Sequence of Mu-type opioid receptor (P35372 whole entry): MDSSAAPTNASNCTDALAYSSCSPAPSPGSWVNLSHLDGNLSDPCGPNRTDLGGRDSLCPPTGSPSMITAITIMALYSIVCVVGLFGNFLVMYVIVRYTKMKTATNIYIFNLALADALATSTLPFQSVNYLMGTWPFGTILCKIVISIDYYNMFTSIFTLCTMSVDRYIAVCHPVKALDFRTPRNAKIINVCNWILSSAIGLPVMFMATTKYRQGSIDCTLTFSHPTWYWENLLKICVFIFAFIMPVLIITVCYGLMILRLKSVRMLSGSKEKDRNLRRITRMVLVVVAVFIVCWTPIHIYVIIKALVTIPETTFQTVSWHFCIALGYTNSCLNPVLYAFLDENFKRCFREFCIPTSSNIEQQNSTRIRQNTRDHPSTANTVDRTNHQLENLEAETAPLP
T1 sequence (P41145 whole entry): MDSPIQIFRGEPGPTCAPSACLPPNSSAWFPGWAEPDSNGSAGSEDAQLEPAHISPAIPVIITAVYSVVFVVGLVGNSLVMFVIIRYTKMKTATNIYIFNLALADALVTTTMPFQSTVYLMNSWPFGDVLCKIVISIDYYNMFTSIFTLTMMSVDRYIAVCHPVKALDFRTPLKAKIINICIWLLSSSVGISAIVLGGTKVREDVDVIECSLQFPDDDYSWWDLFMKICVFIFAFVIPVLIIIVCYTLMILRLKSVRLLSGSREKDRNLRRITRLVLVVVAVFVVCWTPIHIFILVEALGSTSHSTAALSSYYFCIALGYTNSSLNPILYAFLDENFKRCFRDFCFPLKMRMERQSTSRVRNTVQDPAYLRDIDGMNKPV

`CN1/C(=C/C=C/C=C/C2=[N+](CCCCCC(=O)NCC(=O)NCC(=O)NCCCNC(=N)Nc3ccc4[nH]c5c(c4c3)C[C@@]3(O)[C@H]4Cc6ccc(O)c7c6[C@@]3(CCN4CC3CC3)[C@H]5O7)c3ccc(S(=O)(=O)[O-])cc3C2(C)C)C(C)(C)c2cc(S(=O)(=O)O)ccc21`: the values for the Ki in experiment [1], in experiment [2] and in experiment [3] were 0.0011 µM, 0.106 µM and 0.1 µM, respectively. In addition, the figures for the Ratio Ki in [4] and in experiment [5] were 100 and 91, respectively. For the same molecule, the Activity in experiment [6] was over 90%. Moreover, the result in experiment [7] and in experiment [8] was inactive.
Take `CN1/C(=C/C=C/C2=[N+](CCCCCC(=O)NCCCNC(=N)Nc3ccc4[nH]c5c(c4c3)C[C@@]3(O)[C@H]4Cc6ccc(O)c7c6[C@@]3(CCN4CC3CC3)[C@H]5O7)c3ccc(S(=O)(=O)[O-])cc3C2(C)C)C(C)(C)c2cc(S(=O)(=O)O)ccc21`: the inhibitory constant (Ki) in [1] amounted to 0.0086 µM; in experiment [2], 0.031 µM; in experiment [3], 0.38 µM. The Ratio Ki in experiment [4] is 4; in experiment [5], 44. Further, the outcome in [7] was Active. In [8], the result was inactive. Also, the Activity came to 16% in experiment [9], 25% in experiment [10], 51% in experiment [11] and 8% in experiment [12]. Further, the TIME in experiment [13] was under 2.78e-05 h. Moreover, the dissociation constant Kd in experiment [14] worked out at 0.0188 µM.
As for `CN1/C(=C/C=C/C=C/C2=[N+](CCCCCC(=O)NCC(=O)NCC(=O)NCC(=O)NCC(=O)NCCCNC(=N)Nc3ccc4[nH]c5c(c4c3)C[C@@]3(O)[C@H]4Cc6ccc(O)c7c6[C@@]3(CCN4CC3CC3)[C@H]5O7)c3ccc(S(=O)(=O)[O-])cc3C2(C)C)C(C)(C)c2cc(S(=O)(=O)O)ccc21`, the Ki stood at 0.0018 µM in experiment [1], 0.193 µM in [2] and 0.133 µM in [3]. Besides, the Ratio Ki in [4] turned out to be 107; in [5], 74. Also, in [6], the Activity was over 90%. The outcome in experiment [7] and in [8] was inactive. For the same molecule, in [14], the equilibrium dissociation constant (Kd) came out at 0.0048 µM.
Regarding `CN1/C(=C/C=C/C2=[N+](CCCCCC(=O)NCC(=O)NCC(=O)NCC(=O)NCC(=O)NCCCNC(=N)Nc3ccc4[nH]c5c(c4c3)C[C@@]3(O)[C@H]4Cc6ccc(O)c7c6[C@@]3(CCN4CC3CC3)[C@H]5O7)c3ccc(S(=O)(=O)[O-])cc3C2(C)C)C(C)(C)c2cc(S(=O)(=O)O)ccc21`, the inhibitory constant (Ki) came to 0.0032 µM in [1], 0.28 µM in [2] and 0.11 µM in experiment [3]. For the same molecule, the Ratio Ki in [4] worked out at 88; in experiment [5], 34. The outcome in experiment [7] and in [8] was inactive.
Consider `CN1/C(=C/C=C/C=C/C2=[N+](CCCCCC(=O)NCCCNC(=N)Nc3ccc4[nH]c5c(c4c3)C[C@@]3(O)[C@H]4Cc6ccc(O)c7c6[C@@]3(CCN4CC3CC3)[C@H]5O7)c3ccc(S(=O)(=O)[O-])cc3C2(C)C)C(C)(C)c2cc(S(=O)(=O)O)ccc21`, for which the Ki in [1] was determined as 0.0014 µM; in experiment [2], 0.039 µM; in experiment [3], 0.04 µM. For the same molecule, the values for the Ratio Ki in experiment [4] and in [5] were 28 and 29, respectively. Besides, the Activity in experiment [6] is over 90%. The result in experiment [7] was Active. Also, the result in experiment [8] was inactive. In addition, in [15], the TIME was under 2.78e-05 h. Also, the equilibrium dissociation constant (Kd) in experiment [14] was determined as 0.0095 µM.
